Compound activity deposited in PubChem by several laboratories.
Rows were chosen to be rich in hits. Some 3.1% of all compounds tested hit in one or more screens of this group.
MEKK2wt PB1 HTS – modulators of MEK5 binding to wildtype MEKK2, primary screen, biochemical, multiplex bead flow cytometry, Alexa488-MEK5 | AID 1531, 2009 | Mitogen-activated protein kinase kinase kinase 2 (Homo sapiens), Q9Y2U5 | hit rate 1.1% among 290,000 | binding response (% of control), % at 10 µM | Alexa488-MEK5 binding to MEKK2 WT; actives lie on both sides; in the data active = binding response below about 67% or above about 130%
MEKK2 mut-MEK5 – MEK5 binding signal on mutant MEKK2 PB1, primary screen, biochemical, multiplex bead flow cytometry, Alexa488-MEK5; percent response, % at 10 µM; hit rate 0.35% among 290,000; Alexa488-MEK5 binding to MEKK2 mutant; in the data active = percent response above about 24%, passing the limit was not always enough
PREPL inhibitor – PREPL enzyme inhibitors, primary screen, biochemical, fluorescence polarization. AID 2751, 2010. inhibition, % at 5.96 µM. hit rate 0.68% among 320,000. recombinant PREPL, fluorescence polarization activity-based probe;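 also: 0% = enzyme with DMSO and 100% = wells lacking enzyme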
UBC13 inh – UBC13 polyubiquitin chain formation inhibitors, primary screen, biochemical, TR-FRET, uHTS | inhibition, % at 20 µM | Ubiquitin-conjugating enzyme E2 N (Homo sapiens), P61088 | AID 485273, 2010 | hit rate 0.47% among 330,000; in the data active = inhibition above about 45%, passing the limit was not always enough
Target sequence (P61088 whole entry, looked up): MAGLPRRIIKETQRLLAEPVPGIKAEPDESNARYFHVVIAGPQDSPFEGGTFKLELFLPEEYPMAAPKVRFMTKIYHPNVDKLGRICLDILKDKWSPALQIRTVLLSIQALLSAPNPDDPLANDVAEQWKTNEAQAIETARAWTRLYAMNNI
Apaf-1 inh – inhibitors of human Apaf-1 apoptosome, primary screen, biochemical, DEVD-Rh110 fluorescence, uHTS; AID 489030, 2010; inhibition, % at 20 µM; reconstituted apoptosome caspase-3 activity; hit rate 0.71% among 330,000; active = inhibition of at least 40% at 20 µM;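 also: plate controls were DMSO wells for no effect and DEVD-CHO caspase inhibitor wells for full effect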
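Material: reconstituted apoptosome with Apaf-1, cytochrome c, caspase-9, procaspase-3, dATP / Buffer or medium: pH 7.5 Hepes buffer with CHAPS, BSA, DTT / Also added: cytochrome c with DEVD-Rh110 / Schedule: compound with Apaf-1, dATP, procaspase-3 30 min, then 50 min reaction, room temperature / Technique: rhodamine 110 fluorescence at Ex 480/Em 540 nm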
MEKK3 PB1 HTS – modulators of MEKK3-MEK5 PB1 binding, primary screen, biochemical, wildtype MEKK3, multiplex bead flow cytometry, Alexa488-MEK5; Mitogen-activated protein kinase kinase kinase 3 (Homo sapiens), Q99759; bead-based flow cytometry, Alexa488-MEK5 binding to MEKK3; actives lie on both sides; 0 = blocked by unlabeled MEK5, 100 = vehicle; binding response (% of control), % at 10 µM; hit rate 1.4% among 290,000; AID 1529, 2009;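 active = binding response more than 3 SD above or below the average of its plate-row segment, actives on both sides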;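 also: Alexa488 bead fluorescence after subtracting the streptavidin-only scavenger bead signal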
PREPL inh cf – human PREPL enzyme inhibitors, confirmation, biochemical, fluorescence polarization. shares compounds with PREPL inhibitor. recombinant PREPL, fluorescence polarization activity probe. inhibition, % at 5.96 µM. hit rate 67% among 2,000;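 also: 0% = protein with DMSO and 100% = wells lacking protein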
Casp3 counter – CASP3 inhibitor validation, counterassay for project on UBE2N polyubiquitination blockers, biochemical, one dose | inhibition, % at 20 µM | Recombinant caspase-3, Caspase-Glo 3/7 luminescence, 60 min | shares compounds with UBC13 inh | hit rate 4% among 1,400;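 active = mean inhibition across replicates above about 26%, limit read from the data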;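 also: plate controls were DMSO with caspase-3 for no effect and DMSO wells lacking enzyme for full effect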
Target sequence (P42574 whole entry, looked up): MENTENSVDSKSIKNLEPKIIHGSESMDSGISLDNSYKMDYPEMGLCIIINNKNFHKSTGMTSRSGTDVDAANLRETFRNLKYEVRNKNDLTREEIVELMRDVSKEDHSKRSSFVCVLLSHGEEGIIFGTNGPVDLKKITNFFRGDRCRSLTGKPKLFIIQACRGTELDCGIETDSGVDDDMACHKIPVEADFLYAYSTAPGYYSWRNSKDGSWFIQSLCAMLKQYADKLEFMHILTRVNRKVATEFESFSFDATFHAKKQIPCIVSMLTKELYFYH
UBC13 conf – UBC13 polyubiquitination inhibitors, single-point retest, confirmation, biochemical, TR-FRET, single concentration; shares compounds with UBC13 inh; inhibition, % at 10 µM; hit rate 68% among 1,400; in the data active = inhibition above about 45%
Apaf-1 inh conf – Apaf-1 inhibitors, single-dose retest, confirmation, biochemical, fluorescence, DEVD-Rh110, 20 µM. shares compounds with Apaf-1 inh. reconstituted apoptosome, caspase-3 DEVD-Rh110 fluorescence. inhibition, % at 20 µM. hit rate 25% among 1,800. AID 504614, 2011;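 active = mean inhibition of at least 40% at 20 µM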;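 also: plate controls were DMSO wells for no effect and DEVD-CHO caspase inhibitor control wells for full effect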
Rh110 interf inh – Rh110 fluorescence interference by putative Apaf-1 inhibitors, confirmation, artefact control for Apaf-1 inhibitor project, biochemical, 20 µM; quenched caspase reaction; 1,800 tested, under 10 active; activation (fluorescence interference), % at 20 µM; shares compounds with Apaf-1 inh; AID 504615, 2011;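 active = signal rise of 40% or more at 20 µM, treated as a fluorescence artifact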
Fluor interf inh – fluorescence interference of Apaf-1 inhibitor hits, dose response, artefact control for Apaf-1 inhibitor project | shares compounds with Apaf-1 inh | fluorescence interference counterscreen, Apaf-1 assay format | IC50, µM | 460 tested, under 10 active | AID 588538, 2011; call rule not given here
The depositor's hits bear a star; nt = no result given; ! = a repeat was not active. Rule as the data show it, unless noted: active = inhibition above about 43%; inactive = the rest.

SMILES	MEKK2wt PB1 HTS	MEKK2 mut-MEK5	PREPL inhibitor	UBC13 inh	Apaf-1 inh	MEKK3 PB1 HTS	PREPL inh cf	Casp3 counter	UBC13 conf	Apaf-1 inh conf	Rh110 interf inh	others
O=C(c1ccccc1)c1ccc2nc(-c3ccco3)c(-c3ccco3)nc2c1	68	-11	62*	32	41*	90	51*	nt	nt	27	8
C#CCOCCOCCOCCNc1nc(N2CCN(C(=O)CCCCCCCCCCNC(=O)[C@H]([C@@H](C)CC)n3cc(CCCCN=C(N)N)nn3)CC2)nc(N2CCN(C(=O)CCCCCCCCCCNC(=O)[C@H](CCCCN)n3cc(C)nn3)CC2)n1	nt	nt	45*	124*	73*	nt	55*	-4	127*	63*	13	Fluor interf inh=>100
CCC[C@@H](CN1CCC[C@H]1CN1C(N)=NC[C@H]1CC(C)C)N1C[C@@H]([C@H](C)CC)N(CCCC2CCCC2)C1=N	nt	nt	46*	78*	53*	nt	45*	2	83*	nt	nt
CCCCCNC(=O)c1ccc2c(=O)[nH]c3c(C(=O)NCC4CCCO4)sc(=S)n3c2c1 (centres undefined)	92	-6	61*	-8	7	94	57*	nt	nt	nt	nt
CC1CC(C)(C)CC2(C1)NC(=O)N(CC(=O)Nc1ccc3[nH]c(=O)[nH]c3c1)C2=O (centres undefined)	nt	nt	49*	77*	44*	nt	38	-3	5	20	7
Cc1ccc(CNC(=O)c2ccc3c(=O)[nH]c4c(C(=O)NCC5CCCO5)sc(=S)n4c3c2)cc1 (centres undefined)	104	4	44*	-16	11	104	46*	nt	nt	nt	nt
COc1ccccc1C(=O)NCC(=O)NCCC(c1ccccc1)c1ccccc1	nt	nt	-3	8	10	nt	nt	nt	nt	nt	nt
Cc1ccc(S(=O)(=O)NCc2ccc3[nH]c(C)cc3c2)cc1	101	0	4	12	29	78	nt	nt	nt	nt	nt
Nc1ccc(Br)cc1C(=O)O	103	0	-6	-4	-3	102	nt	nt	nt	nt	nt
CCOc1cc(C2C(C#N)=C(N)OC(C)=C2C(C)=O)cc(Br)c1O (centres undefined)	99	-2	9	-1	-1	99	nt	nt	nt	nt	nt
COc1cc(NC(=O)C[n+]2ccc(C(=O)c3ccccc3)cc2)cc(OC)c1	nt	nt	49*	-2	5	nt	34	nt	nt	nt	nt
CC(=O)N1CCN(c2ccc(NCc3ccc(-c4cccc(Cl)c4)o3)cc2)CC1	nt	nt	55*	-2	43*	nt	68*	nt	nt	19	5
Cn1c(SCC(=O)N2CC(=O)Nc3ccccc32)nnc1C(F)(F)F	nt	nt	nt	-3	-3	nt	nt	nt	nt	nt	nt
CCOc1cc(/C=N\Nc2ncc(F)c(N3CCOCC3)n2)ccc1Oc1nc(Cl)ncc1F	92	-17	8	-21	1	90	nt	nt	nt	nt	nt
O=C(N/N=C1\C/C(=N\NC(=O)c2ccncc2)c2ccccc21)c1ccncc1	97	-5	46*	-98	93*	98	10	nt	nt	60*	7	Fluor interf inh=>100
CC1CCC(C(C)C)C(OC(=O)Cn2c(-c3ccc(Br)cc3)[n+](C)c3ccccc32)C1 (centres undefined)	147*!	11	49*	55*	29	97	44*	1	78*	nt	nt
C#CCOCCOCCOCCNc1nc(N2CCN(C(=O)CCCCCCCCCCNC(=O)Cn3cc(CCCCCN)nn3)CC2)nc(N2CCN(C(=O)CCCCCCCCCCNC(=O)[C@H]([C@@H](C)CC)n3cc(CCCCN=C(N)N)nn3)CC2)n1	nt	nt	68*	121*	85*	nt	62*	-4	124*	69*	3	Fluor interf inh=>100
COCc1c(C(=O)N2CCN(CCOc3ccccc3)CC2)oc2ccccc12	nt	nt	-1	8	-2	nt	nt	nt	nt	nt	nt
CS(=O)(=O)c1ccc(Cl)c(NC(=O)CN2CCN(C(=O)c3cccs3)CC2)c1	nt	nt	9	-1	-1	nt	nt	nt	nt	nt	nt
CC(C)C[C@@H]1CN=C(N)N1C[C@@H]1CCCN1C[C@H](C)N1C[C@@H](Cc2ccccc2)N(CCCC2CCCC2)C1=N	nt	nt	52*	61*	55*	nt	43	-5	64*	5	2
CC(C)c1ccc(CNc2c([N+](=O)[O-])c(=O)oc3ccccc23)cc1	nt	nt	9	9	5	nt	nt	nt	nt	nt	nt
O=C(NCC(c1ccco1)N1CCCCC1)c1cccc(NS(=O)(=O)c2ccc(Br)cc2)c1 (centres undefined)	nt	nt	-73	-1	13	nt	nt	nt	nt	nt	nt
Cc1[nH]c2ccccc2c1SCC(=O)O	96	-2	-6	1	5	87	nt	nt	nt	nt	nt
